In data set [1] the target is human mGlu2 (Homo sapiens, UniProt Q14416). Description: thallium flux GIRK functional assay, human mGlu2. The format is cell-based.
Data set [2] is described as follows: LogP, shake flask method. The format is physicochemical. The following applies: n-octanol/water. The procedure, abridged: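 Test compound (50 µL of 20 µM DMSO stock) was mixed with mutually pre-saturated n-octanol and water (475 µL each), vortexed 1 min and shaken overnight at 37 °C. Each phase was quantified by LC-MS/MS, and LogP was taken as log of the octanol/water amount ratio. Run in triplicate.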

Data set [3] can be described thus: pH stability in buffer solutions. The format is physicochemical. The following applies: 60 min. An outline of the steps:
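A DMSO stock (0.25 µmol/mL) was diluted 50 µL into 950 µL of 20 mM buffer: phosphate pH 7.4, boric acid-KCl-NaOH pH 9.4, or sodium acetate-KCl-HCl pH 5.0. Samples were held 1 h at 37 °C, and unchanged compound was measured by reversed-phase HPLC (CH3CN/H2O + 0.1% TFA).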

The target of data set [4] is human mGlu3 (Homo sapiens, UniProt Q14832). Description: thallium flux GIRK functional assay, human mGlu3. Type of data set: cell-based. As to conditions: for selectivity for mGlu2 over mGlu3: thallium flux GIRK assays. The procedure, abridged: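 HEK cells stably co-expressing GIRK and human mGlu3 (puromycin-selected polyclonal line) were plated overnight and loaded with FluoZin2-AM (330 nM final) for 1 h at RT. Compound (0.3% DMSO final) was preincubated ~1 h at RT, then thallium buffer with a full glutamate concentration-response was added. The 5–15 s fluorescence slope, normalised to vehicle and maximal agonist, was fitted to a four-parameter logistic equation.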
Sequence of human mGlu3 (Q14832 23-879): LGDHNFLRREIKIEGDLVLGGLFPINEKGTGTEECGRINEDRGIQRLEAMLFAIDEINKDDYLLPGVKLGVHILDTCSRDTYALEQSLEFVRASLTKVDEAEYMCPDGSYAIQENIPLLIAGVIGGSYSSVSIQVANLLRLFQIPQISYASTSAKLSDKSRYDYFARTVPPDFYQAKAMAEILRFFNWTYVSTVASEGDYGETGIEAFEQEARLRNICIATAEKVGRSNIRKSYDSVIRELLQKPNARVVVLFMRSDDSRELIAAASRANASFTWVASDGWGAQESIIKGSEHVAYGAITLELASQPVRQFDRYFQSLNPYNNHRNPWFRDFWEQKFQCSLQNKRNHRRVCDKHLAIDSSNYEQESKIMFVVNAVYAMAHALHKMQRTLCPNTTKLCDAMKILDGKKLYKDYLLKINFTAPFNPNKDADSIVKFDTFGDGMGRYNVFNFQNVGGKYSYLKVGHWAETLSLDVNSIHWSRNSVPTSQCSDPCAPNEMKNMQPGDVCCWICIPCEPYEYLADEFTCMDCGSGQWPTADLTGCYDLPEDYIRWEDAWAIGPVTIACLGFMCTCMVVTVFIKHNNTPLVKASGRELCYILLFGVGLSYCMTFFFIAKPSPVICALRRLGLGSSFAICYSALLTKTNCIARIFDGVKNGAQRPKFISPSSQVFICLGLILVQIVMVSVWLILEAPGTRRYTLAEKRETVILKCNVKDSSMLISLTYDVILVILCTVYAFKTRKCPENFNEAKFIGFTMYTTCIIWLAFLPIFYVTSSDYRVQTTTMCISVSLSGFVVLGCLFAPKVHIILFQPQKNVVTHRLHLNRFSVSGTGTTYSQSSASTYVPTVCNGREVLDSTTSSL

The nature of data set [5]: liver microsomal stability. The format is in vitro ADME. As to conditions: Sprague-Dawley, rat, liver microsomes. The procedure, abridged:
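Sprague-Dawley rat liver microsomes in PBS with compound (0.5 µL of 2 mM DMSO stock) were preincubated 5 min at 37 °C. NADPH (10 mM stock) was added, then 60 min at 37 °C. Quenched with ice-cold CH3CN, centrifuged, quantified by LC-MS/MS as % peak area 60 vs 0 min. At least triplicate; verapamil positive control.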
(Liver microsomes are a subcellular fraction often used to study metabolism.)

Data set [6] can be described thus: PET imaging in normal rat brain. As to conditions: unlabeled QCA 1 mg/kg, self-blocking. Type of data set: in vivo, Sprague-Dawley rats.
The subject of data set [7] is major CNS targets. Description: GPCRome assays. The format is cell-based. The following applies: NIH PDSP.
Data set [8] has as its system other mGlu receptors. Put plainly: activity towards other mGlu receptors. The following applies: test concentration of 30 µM.
The conditions of data set [9]: cited from earlier work.
The target in data set [10] is mGlu2 (Rattus norvegicus, UniProt P31421). Put plainly: in vitro autoradiography on rat brain sections. The format is binding.
Sequence of mGlu2 (Rattus norvegicus, UniProt P31421) (P31421 19-872): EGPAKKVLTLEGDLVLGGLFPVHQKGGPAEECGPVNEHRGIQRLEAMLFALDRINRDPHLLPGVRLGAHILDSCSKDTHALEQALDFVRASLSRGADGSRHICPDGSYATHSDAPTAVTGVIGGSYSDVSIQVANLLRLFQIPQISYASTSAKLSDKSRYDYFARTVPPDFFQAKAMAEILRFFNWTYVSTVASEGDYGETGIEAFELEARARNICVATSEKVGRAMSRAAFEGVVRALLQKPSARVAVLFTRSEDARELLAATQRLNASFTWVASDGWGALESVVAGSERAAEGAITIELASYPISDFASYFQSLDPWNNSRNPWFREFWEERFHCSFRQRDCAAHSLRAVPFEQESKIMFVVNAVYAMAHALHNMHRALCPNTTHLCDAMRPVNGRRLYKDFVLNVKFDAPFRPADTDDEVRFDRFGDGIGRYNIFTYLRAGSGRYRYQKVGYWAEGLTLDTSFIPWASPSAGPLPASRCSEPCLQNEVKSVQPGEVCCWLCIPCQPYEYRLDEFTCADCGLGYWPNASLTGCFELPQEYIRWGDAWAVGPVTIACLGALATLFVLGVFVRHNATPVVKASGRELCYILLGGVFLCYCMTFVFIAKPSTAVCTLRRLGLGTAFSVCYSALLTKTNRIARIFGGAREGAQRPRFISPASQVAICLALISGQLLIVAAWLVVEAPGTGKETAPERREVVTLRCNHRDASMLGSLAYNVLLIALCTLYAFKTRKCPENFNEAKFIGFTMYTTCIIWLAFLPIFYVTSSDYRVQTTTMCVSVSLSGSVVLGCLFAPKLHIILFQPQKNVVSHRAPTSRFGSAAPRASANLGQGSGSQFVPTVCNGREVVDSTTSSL
The conditions of data set [11]: rat.
The test system of data set [12] is PgP/Bcrp.
For data set [13] the following is noted: mice.
Data set [14] deals with mGlu2. The following applies: cited from earlier work.

The text below walks through data of paper PMC5607115 (ACS chemical neuroscience, 2017).

Each structure is given as a SMILES string. Where two headings read alike, the source gives them in different places.

Usually IC50 stands for the concentration at which inhibition is half-maximal. For orientation: logP means the decadic logarithm of the partition coefficient of the neutral form, usually between octanol and water. What is called amount remaining is the share of the starting amount still present when the sample was taken.

Sequence of human mGlu2 (Q14416 19-872): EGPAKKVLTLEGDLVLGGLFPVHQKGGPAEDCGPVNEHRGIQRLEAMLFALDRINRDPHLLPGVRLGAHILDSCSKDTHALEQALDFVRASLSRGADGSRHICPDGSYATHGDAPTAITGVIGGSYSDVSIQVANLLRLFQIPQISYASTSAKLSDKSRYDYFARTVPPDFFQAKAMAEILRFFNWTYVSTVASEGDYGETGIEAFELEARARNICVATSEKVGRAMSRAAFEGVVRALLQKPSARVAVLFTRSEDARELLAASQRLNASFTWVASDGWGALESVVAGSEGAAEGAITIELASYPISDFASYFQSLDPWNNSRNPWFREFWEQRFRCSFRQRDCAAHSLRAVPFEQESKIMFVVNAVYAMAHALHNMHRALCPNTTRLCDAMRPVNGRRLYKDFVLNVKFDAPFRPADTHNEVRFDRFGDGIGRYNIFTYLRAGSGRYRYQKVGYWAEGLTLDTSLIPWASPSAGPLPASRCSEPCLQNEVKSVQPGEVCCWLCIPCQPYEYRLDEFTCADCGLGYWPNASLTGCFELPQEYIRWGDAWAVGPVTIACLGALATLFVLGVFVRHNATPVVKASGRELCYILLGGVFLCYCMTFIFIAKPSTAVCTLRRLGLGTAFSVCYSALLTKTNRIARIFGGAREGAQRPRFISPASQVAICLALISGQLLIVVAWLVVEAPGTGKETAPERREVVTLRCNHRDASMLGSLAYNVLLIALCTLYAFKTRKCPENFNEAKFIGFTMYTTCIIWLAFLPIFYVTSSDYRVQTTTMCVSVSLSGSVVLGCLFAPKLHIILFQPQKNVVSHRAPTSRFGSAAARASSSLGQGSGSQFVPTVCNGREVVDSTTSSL

In the case of `NC(=O)c1cc(-c2ccc(OCCF)cc2F)c2ccc(CN3C(=O)CCC3=O)cc2n1` [FEQCA, 7-((2,5-dioxopyrrolidin-1-yl)methyl)-4-(2-fluoro-4-(2-fluoroethoxy)phenyl)quinoline-2-carboxamide], in data set [1], inhibition was half-maximal at 130 ± 10 nM (IC50). In addition, in [2], the log partition coefficient (logP) was found to be 1.75. Also, the “pH stability, percent remaining of the parent molecule” value (“pH stability, percent remaining” below) in data set [3] (pH 5.0, 37 °C) is 98.5%; in [3] (pH 7.4, 37 °C) it was 53.6%; in data set [3] (pH 9.4, 37 °C), 59.0%. Moreover, the “selectivity for mGlu2 over mGlu3” value in data set [4] was “excellent selectivity for mGlu2 over mGlu3”. This molecule had a share remaining at 1 h, 2 µM in data set [5] of 70.1%.
For `NC(=O)c1cc(-c2ccc(OCCCF)cc2F)c2ccc(CN3C(=O)CCC3=O)cc2n1` [FPQCA, 7-((2,5-dioxopyrrolidin-1-yl)methyl)-4-(2-fluoro-4-(3-fluoropropoxy)phenyl)quinoline-2-carboxamide], half-maximal inhibition in data set [1] (IC50) required 1080 ± 1300 nM. Moreover, in data set [2], the logP worked out at 1.99. The “pH stability, percent remaining” value in [3] (pH 5.0, 37 °C) is on record as 91.5%; in data set [3] (pH 7.4, 37 °C), 72.5%; in data set [3] (pH 9.4, 37 °C) it was 76.3%. The “selectivity for mGlu2 over mGlu3” value in [4] is “excellent selectivity for mGlu2 over mGlu3”. The molecule also gave a share remaining at 1 h, 2 µM in data set [5] of 64.6%.
As for `COc1ccc(-c2cc(C(N)=O)nc3cc(CN4C(=O)CCC4=O)ccc23)c(F)c1` [QCA, 7-((2,5-dioxopyrrolidin-1-yl)methyl)-4-(2-fluoro-4-methoxyphenyl)quinoline-2-carboxamide], the “effect of pretreatment on [11C]QCA brain uptake” value in data set [6] was “failed to show significant reduction of brain uptake”. The same molecule gave a log partition coefficient (logP) in [2] of 1.27. For the same molecule, the “pH stability, percent remaining” value is 97.9% in [3] (pH 5.0, 37 °C); 50.9% in [3] (pH 7.4, 37 °C); 46.7% in [3] (pH 9.4, 37 °C). Also, the “effect on glutamate potency or glutamate maximal response (Schild analysis)” value in [4] (mGlu3, 41 nM-30 µM QCA) is “no effect”. Moreover, in data set [7], the “interaction with major CNS targets” value was “no significant interaction”. Moreover, the fraction remaining at 1 h, 2 µM in [5] was 64.4%. Besides, the “activity towards other mGlu receptors” value in [8] is “inactive”.
Regarding `[11CH3]Oc1ccc(C2CCN(c3ccn(CC4CC4)c(=O)c3C#N)CC2)cc1` [[^11C]CMDC, 1-(cyclopropylmethyl)-4-(4-[^11C]methoxyphenyl)-piperidin-1-yl-2-oxo-1,2-dihydropyridine-3-carbonitrile], the peak brain uptake entry in data set [9] was “ca. 0.6 SUV”.
As to `[11CH3]Oc1ccc(-c2cc(C(N)=O)nc3cc(CN4C(=O)CCC4=O)ccc23)c(F)c1` [[^11C]QCA, 7-((2,5-dioxopyrrolidin-1-yl)methyl)-4-(2-fluoro-4-[^11C]methoxyphenyl) quinoline-2-carboxamide], in data set [10], the “in vitro specific binding to mGlu2” value is recorded as “moderate-to-high level of in vitro specific binding”. The “unchanged [11C]QCA in brain homogenates” value amounted to 78% in [11] (5 min post injection), 41% in data set [11] (20 min post injection) and 34% in data set [11] (60 min post injection). The “unchanged [11C]QCA in plasma” value in data set [11] (5 min post injection) worked out at 93%; in data set [11] (20 min post injection), 88%; in data set [11] (60 min post injection), 79%. For the same molecule, the “peak brain uptake in whole brain” value in data set [12] (PgP/Bcrp knockout mice) was “ca. 0.8 SUV”; in [12] (wild-type mice) it was “ca. 0.3 SUV”. Further, in [12] (calculated based on area under curve), the “increase of whole brain uptake in PgP/Bcrp knockout vs wild-type mice” value is given as 130%. For the same molecule, the “uptake in heart, lungs, liver, pancreas, kidneys and small intestine” value in data set [13] (1 min post injection) is more than 3 % ID/g. Moreover, the “brain uptake, peak value” in data set [13] (at 1 min post injection) is reported as 0.42 % ID/g.
Turning to `[11CH3]Oc1c(F)ccc(F)c1C1CCN(c2ccn3c(CC4CC4)nnc3c2Cl)CC1` [compound 2], the “mGlu2 selectivity over the other mGlu receptors” value in data set [14] is on record as “greater than 350 fold”.
